In ChEMBL document CHEMBL1129630, “Synthesis and structure-activity relationships of retinoid X receptor selective diaryl sulfide analogs of retinoic acid” (J Med Chem, 1996):
Changes are numbered by the printed parent chain.

Experiments:
[1] = molecular target: T1, Retinoic acid receptor alpha (Mus musculus, UniProt P11416); experiment: Dissociation constant for binding to Retinoic acid receptor alpha; type: single protein
T1 sequence (P11416 whole entry): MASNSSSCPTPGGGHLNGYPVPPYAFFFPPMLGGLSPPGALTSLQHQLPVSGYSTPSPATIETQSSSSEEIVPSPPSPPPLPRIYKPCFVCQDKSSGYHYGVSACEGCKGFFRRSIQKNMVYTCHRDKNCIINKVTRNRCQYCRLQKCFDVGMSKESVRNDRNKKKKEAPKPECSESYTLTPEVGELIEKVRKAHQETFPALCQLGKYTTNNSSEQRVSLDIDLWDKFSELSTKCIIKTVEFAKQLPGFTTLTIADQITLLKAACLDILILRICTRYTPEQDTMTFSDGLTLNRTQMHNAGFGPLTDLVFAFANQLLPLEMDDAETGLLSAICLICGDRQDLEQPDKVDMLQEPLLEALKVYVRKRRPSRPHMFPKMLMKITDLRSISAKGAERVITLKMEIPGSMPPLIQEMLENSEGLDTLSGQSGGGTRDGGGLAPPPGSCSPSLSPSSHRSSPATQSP
Method in brief: (§1)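 Competitive binding assays against each receptor subtype, with Kd values taken from competition.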

[2] = molecular target: T2, Retinoic acid receptor RXR-gamma (Mus musculus, UniProt P28705); experiment: Dissociation constant for binding to Retinoid X receptor gamma; method in brief: as §1
T2 sequence (P28705 whole entry): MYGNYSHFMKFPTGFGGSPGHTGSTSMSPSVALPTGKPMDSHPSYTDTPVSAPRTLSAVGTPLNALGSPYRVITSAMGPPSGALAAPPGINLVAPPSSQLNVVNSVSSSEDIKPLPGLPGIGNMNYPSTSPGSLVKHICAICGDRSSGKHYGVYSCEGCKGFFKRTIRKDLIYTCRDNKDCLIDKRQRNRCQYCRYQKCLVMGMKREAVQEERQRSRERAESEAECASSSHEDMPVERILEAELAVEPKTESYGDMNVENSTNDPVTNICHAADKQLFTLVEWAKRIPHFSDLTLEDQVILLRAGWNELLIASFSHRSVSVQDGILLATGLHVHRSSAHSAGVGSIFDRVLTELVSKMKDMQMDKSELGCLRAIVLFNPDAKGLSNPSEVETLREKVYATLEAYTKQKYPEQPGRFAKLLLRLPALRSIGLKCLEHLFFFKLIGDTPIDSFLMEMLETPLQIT

[3] = molecular target: T3, Retinoic acid receptor beta (Mus musculus, UniProt P22605); experiment: Dissociation constant for binding to Retinoic acid receptor beta; method in brief: as §1
T3 sequence (P22605 whole entry): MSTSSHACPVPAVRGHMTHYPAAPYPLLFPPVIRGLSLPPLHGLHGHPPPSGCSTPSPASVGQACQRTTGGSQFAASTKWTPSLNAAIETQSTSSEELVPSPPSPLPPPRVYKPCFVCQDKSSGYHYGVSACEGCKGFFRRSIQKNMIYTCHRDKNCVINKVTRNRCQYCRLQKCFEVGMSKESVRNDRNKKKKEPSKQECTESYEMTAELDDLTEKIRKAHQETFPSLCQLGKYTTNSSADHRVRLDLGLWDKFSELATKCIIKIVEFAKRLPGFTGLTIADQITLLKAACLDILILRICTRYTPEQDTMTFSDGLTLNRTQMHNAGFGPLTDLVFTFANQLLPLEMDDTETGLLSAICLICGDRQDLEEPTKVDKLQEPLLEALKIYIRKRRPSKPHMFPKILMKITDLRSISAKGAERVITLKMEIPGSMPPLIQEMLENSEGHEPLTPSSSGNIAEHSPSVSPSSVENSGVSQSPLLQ

[4] = molecular target: T4, Retinoic acid receptor gamma (Mus musculus, UniProt P18911); experiment: Dissociation constant for binding to Retinoic acid receptor gamma; method in brief: as §1
T4 sequence (P18911 whole entry): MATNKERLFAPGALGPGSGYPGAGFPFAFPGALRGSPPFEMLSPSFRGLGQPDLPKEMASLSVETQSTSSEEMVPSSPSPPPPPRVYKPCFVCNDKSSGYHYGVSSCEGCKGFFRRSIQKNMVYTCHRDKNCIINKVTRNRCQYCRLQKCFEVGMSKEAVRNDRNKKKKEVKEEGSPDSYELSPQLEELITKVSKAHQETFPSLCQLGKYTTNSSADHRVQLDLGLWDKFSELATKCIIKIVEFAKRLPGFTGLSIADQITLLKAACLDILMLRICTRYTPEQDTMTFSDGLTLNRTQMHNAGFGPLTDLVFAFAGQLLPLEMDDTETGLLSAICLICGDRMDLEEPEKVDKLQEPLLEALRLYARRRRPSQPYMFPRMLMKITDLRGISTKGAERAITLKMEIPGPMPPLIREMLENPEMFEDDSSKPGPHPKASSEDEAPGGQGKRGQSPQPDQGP

[5] = molecular target: T5, Retinoic acid receptor RXR-gamma (Homo sapiens, UniProt P48443); experiment: Transcriptional activation of Retinoid X receptor RXR gamma; design: species or system Cercopithecidae
T5 sequence (P48443 whole entry): T2 sequence (P28705 whole entry) with T13A, F15Y, V31A, P34S, S228T, S230G, V258M, S450T
Method in brief: (§2)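 CV-1 cells transiently cotransfected with the receptor construct and a reporter gene, with induced transcription measured. Activity is normalized to all-trans RA.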

[6] = molecular target: T6, Retinoic acid receptor RXR-beta (Homo sapiens, UniProt P28702); experiment: Transcriptional activation of Retinoid X receptor RXR beta; design: species or system Cercopithecidae; method in brief: as §2
T6 sequence (P28702 whole entry): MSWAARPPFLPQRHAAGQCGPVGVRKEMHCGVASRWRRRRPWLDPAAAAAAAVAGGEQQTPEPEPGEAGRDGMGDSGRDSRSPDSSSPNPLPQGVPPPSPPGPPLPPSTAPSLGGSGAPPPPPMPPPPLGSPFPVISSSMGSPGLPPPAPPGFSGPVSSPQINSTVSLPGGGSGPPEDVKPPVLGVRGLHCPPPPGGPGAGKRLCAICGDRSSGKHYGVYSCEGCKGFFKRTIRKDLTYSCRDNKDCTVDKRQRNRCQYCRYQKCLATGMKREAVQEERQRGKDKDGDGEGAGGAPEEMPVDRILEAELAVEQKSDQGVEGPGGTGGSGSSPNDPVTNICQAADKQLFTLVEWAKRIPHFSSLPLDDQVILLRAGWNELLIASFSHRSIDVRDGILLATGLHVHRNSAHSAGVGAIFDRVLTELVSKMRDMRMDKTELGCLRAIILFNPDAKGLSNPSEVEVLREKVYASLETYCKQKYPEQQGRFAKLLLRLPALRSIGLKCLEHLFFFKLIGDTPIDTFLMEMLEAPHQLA

Cc1cc2c(cc1S(=O)(=O)c1ccc(C(=O)O)cc1)C(C)(C)CCC2(C)C
Kd [1]: > 10 µM
Kd [2]: 3.99 µM
Kd [3]: > 10 µM
Kd [4]: 10 µM

Cc1cc2c(cc1[S+]([O-])c1ccc(C(=O)O)cc1)C(C)(C)CCC2(C)C (stereo not given)
Kd [1]: > 10 µM
EC50 [5]: 1.6 µM
Kd [2]: > 10 µM
EC50 [6]: 3 µM
Kd [3]: > 10 µM
Kd [4]: 10 µM

Cc1cc2c(cc1Sc1ncc(C(=O)O)s1)C(C)(C)CCC2(C)C
Kd [1]: 1 µM
EC50 [5]: 1.9 µM
Kd [2]: 1 µM
EC50 [6]: 1.3 µM
Kd [3]: 1 µM
Kd [4]: 1 µM

Cc1cc2c(cc1Sc1ccc(C(=O)O)cn1)C(C)(C)CCC2(C)C
EC50 [5]: 0.042 µM

CC1(C)CCC(C)(C)c2cc(Sc3ccc(C(=O)O)cc3)ccc21
Kd [1]: 4.08 µM
Kd [3]: 4.24 µM
Kd [4]: > 10 µM

Cc1cc2c(cc1Sc1ccc(C(=O)O)cc1)C(C)(C)CCC2(C)C
Kd [1]: > 10 µM
EC50 [5]: 0.28 µM
EC50 [6]: 0.3 µM
Kd [3]: > 10 µM
Kd [4]: 10 µM
